From PubChem
In the library only some 4.8% were active in any assay of this set; here they are far more common.
SKKanGAS inh: S. pyogenes SKKanGAS growth inhibitors in kanamycin, primary screen, streptokinase expression inhibitor project, SKKanGAS strain, BacTiter-Glo luminescence. 6 h. inhibition, % at 7.5 µM. actives 1.3% (n = 300,000). AID 1662, 2009;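 active means mean replicate score, as percent of positive control median, at least 50; inconclusive means mean below 50 but one replicate at or above 50; inactive means mean and every replicate below 50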;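 further: strain carries kanamycin resistance gene driven by streptokinase promoter and grows in 40 µg/ml kanamycin; loss of luminescence reflects streptokinase promoter inhibition or plain growth inhibition; 0% = median of DMSO wells and 100% = positive control at its reference dose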
CHOP UPR activ: activators of apoptotic CHOP UPR arm, primary screen, cell-based, CHO-CHOP luciferase reporter, luminescence, uHTS; UPR activation; percent of tunicamycin response over DMSO baseline; activation, % at 10 µM; actives 0.34% (n = 330,000);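 active means at 10 µM dose, activation of 40% or more, normalized to positive control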;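 further: 100% = tunicamycin at 10 µg/mL and 0% = DMSO alone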
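Assay system: CHO cells with stable CHOP pathway luciferase reporter; Buffer or medium: F12 plus 10% serum; Times: 16-18 h cell attachment, then 6 h compound exposure, 37 °C; Signal: luciferase luminescence; Read-out basis: percent activation relative to tunicamycin control; Control set: tunicamycin high control, DMSO low control.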
CSC inhib: cancer stem cell viability inhibitors, primary screen, luminescence; inhibition, % at 7.5 µM; actives 1.1% (n = 300,000); AID 2717, 2010; cancer stem cell-like cells viability; in the data active means inhibition above about 75%; inconclusive means no clear call, values can overlap the other calls; tested in HMLE shEcad cells
Mdm2 MdmX PPI: inhibitors of human Mdm2-MdmX association, primary screen, cell-based, luminescence, split luciferase, SaOS-2, uHTS; Protein Mdm4 (Homo sapiens) + E3 ubiquitin-protein ligase Mdm2 (Homo sapiens), …; SaOS-2 split-luciferase Mdm2/MdmX complementation; inhibition, % at 8 µM; actives 3% (n = 330,000); AID 485346, 2010;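 active means inhibition of at least 50% at 8 µM in the primary screen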
Target sequence (O15151 whole entry, looked up): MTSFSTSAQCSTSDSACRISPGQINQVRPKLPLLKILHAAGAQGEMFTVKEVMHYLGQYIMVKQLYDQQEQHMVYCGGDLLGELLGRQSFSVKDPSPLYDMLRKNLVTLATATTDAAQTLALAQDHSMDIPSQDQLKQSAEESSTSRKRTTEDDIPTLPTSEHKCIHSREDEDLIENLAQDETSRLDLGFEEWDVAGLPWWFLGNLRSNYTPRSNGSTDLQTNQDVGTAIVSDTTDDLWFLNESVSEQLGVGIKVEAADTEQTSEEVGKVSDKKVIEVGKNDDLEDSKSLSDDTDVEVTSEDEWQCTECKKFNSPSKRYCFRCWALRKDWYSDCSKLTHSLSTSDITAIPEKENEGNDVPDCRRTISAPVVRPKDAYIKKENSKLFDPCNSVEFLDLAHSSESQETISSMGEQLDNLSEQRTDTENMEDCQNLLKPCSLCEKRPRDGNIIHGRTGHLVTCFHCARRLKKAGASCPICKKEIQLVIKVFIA
Target sequence (Q00987 whole entry, looked up): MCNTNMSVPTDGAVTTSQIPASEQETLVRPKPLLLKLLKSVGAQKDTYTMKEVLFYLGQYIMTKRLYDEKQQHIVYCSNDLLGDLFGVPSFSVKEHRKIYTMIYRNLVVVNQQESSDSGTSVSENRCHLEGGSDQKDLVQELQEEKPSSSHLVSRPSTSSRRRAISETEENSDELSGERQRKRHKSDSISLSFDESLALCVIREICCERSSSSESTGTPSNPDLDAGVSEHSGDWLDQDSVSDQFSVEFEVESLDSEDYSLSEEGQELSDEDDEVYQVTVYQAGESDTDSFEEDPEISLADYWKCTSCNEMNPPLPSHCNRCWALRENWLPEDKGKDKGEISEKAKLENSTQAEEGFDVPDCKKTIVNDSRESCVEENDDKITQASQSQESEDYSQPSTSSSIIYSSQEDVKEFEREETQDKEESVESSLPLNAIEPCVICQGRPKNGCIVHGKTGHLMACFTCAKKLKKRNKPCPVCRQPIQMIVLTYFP
Beta apoptosis: inhibitors of cytokine-induced beta cell apoptosis, primary screen, luminescence; INS-1E cytokine-induced death, ATP luminescence, 48 h; percent of positive-control rescue, neutral wells zero; protection from apoptosis, % (concentration not given with the values); actives 0.8% (n = 300,000);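 active means Every replicate reaches about 75%, or at least half do and their mean reaches it too, limit read from the data; inconclusive means At least half of replicates reach the limit but their mean does not; inactive means Under half of replicates reach the limit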;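 further: 0% = cytokine-treated negative control wells and 100% = positive control rescue; higher means more ATP so stronger rescue from cytokine killing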
XBP1 UPR activ: activators of adaptive XBP1 UPR arm, primary screen, cell-based, CHO-XBP1 luciferase reporter, luminescence, uHTS; actives 0.33% (n = 330,000); activation, % at 20 µM; IRE1-XBP1 UPR activation; percent of tunicamycin response, DMSO as zero; AID 463104, 2010;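 active means versus positive control, 20 µM dose yields 30% or more activation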;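 further: 100% = tunicamycin at 10 µg/mL and 0% = DMSO only wells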
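Material: CHO-XBP1 cells stably carrying IRE1-XBP1-driven luciferase reporter | Medium: F12 with 10% serum | Compound dosing: 20 µM single concentration, DMSO 1% | Incubation: Overnight seeding at 37 °C, 6 h compound treatment at 37 °C | Detection: Steady-Glo luminescence read | Read-out basis: % activation of reporter signal versus tunicamycin and DMSO controls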
Mdm2-MdmX conf: Mdm2-MdmX complex disruptors, retested hits, confirmation, luminescence, single concentration. inhibition, % at 8 µM. shares compounds with Mdm2 MdmX PPI. actives 55% (n = 10,000). AID 489028, 2010. Mdm2-MdmX binding, luminescent assay; in the data active means inhibition above about 40%
Full FLuc ctr: full-length luciferase signal inhibition, confirmation, counter-screen for Mdm2/MdmX interaction inhibitor project, cell-based, single concentration, SaOS-2; shares compounds with Mdm2 MdmX PPI; SaOS-2 full-length luciferase counterscreen, luminescence; inhibition, % at 8 µM; actives 77% (n = 6,200); AID 504607, 2011;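 active means mean inhibition at 8 µM reaching about 37%, which flags the compound as non-specific, limit read from the data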;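 further: p53-null SaOS-2 cells with luciferase driven by a doxycycline-inducible promoter; compound on cells about two nights before reading with doxycycline added after day one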
* = called active by the depositor; ? = inconclusive; / = no result shown.

SMILES | SKKanGAS inh | CHOP UPR activ | CSC inhib | Mdm2 MdmX PPI | Beta apoptosis | XBP1 UPR activ | Mdm2-MdmX conf | Full FLuc ctr
CC(=O)Nc1ccc(S(=O)(=O)N(C)c2ccc(OCC(=O)OCC(=O)NCc3ccco3)cc2)cc1 | -3.3 | 4.0 | -6.9 | -13.4 | -8.4 | -0.7 | / | /
CC(C)C[C@H](NC(=O)c1nc[nH]c1C(=O)N[C@@H](CCCCNC(=O)OC(C)(C)C)C(=O)OC(C)(C)C)C(=O)OC(C)(C)C | 39.5 | 6.1 | 60.5 | 72.8* | 27.2 | 1.8 | -16.7 | /
CSc1ccc(-c2nc3cnccn3c2Nc2ccc3c(c2)OCO3)cc1 | -38.8 | 1.7 | 15.5 | 54.8* | 1.9 | -0.2 | 11.3 | /
N#Cc1ccc(C23CC4(C2)[C@H](CN(P(=O)(c2ccccc2)c2ccccc2)[C@@H]4c2ccccc2)C3c2ccc(Cl)nc2)cc1 (stereo partly specified) | 9.6 | 22.3 | 44.3 | 56.1* | 4.4 | 3.4 | 24.6 | 53.7*
O=C1/C(=C\c2c(NCCOCCO)nc3ccccn3c2=O)SC(=S)N1Cc1ccco1 | 8.7 | 0.5 | / | 53.6* | / | -1.3 | 27.6 | /
Cc1cc(NC(=O)C(C)SCC(=O)OCc2c(Cl)cccc2Cl)no1 (stereo unspecified) | 41.2 | -0.9 | 6.1 | 1.6 | / | -3.7 | / | /
CN1CCN(C2Cc3ccccc3Sc3ccc(Cl)cc32)CC1 (stereo unspecified) | / | -1.6 | 22.0 | 48.0 | 9.3 | -2.9 | / | /
COc1ccc(-n2ncc3c(N4CCN(Cc5ccccc5)CC4)ncnc32)cc1 | 0.7 | 3.6 | 37.4 | 85.0* | 4.9 | 4.1 | 63.6* | 77.1*
CCOC(=O)Cc1csc(NC(=O)c2ccc3ccccc3n2)n1 | 18.6 | 3.8 | -0.1 | -7.8 | -0.6 | 2.7 | / | /
COc1ccc(Cn2c(C)nc3ccc([N+](=O)[O-])cc3c2=O)cc1 | 9.5 | -1.5 | -8.3 | 11.7 | -3.1 | -2.6 | / | /
CC(C)(C)OC(=O)NCCCCCc1cn([C@@H](CO)C(=O)NCCCCCCCCCCC(=O)N2CCN(C(=O)OC(C)(C)C)CC2)nn1 | / | -0.8 | 18.0 | 62.0* | 108.7* | -6.3 | 5.7 | /
CC(C)c1ccc(/C=N/NC(=O)c2nnn(-c3nonc3N)c2CN(C)C2CCCCC2)cc1 | 11.6 | 4.1 | 16.3 | 37.7 | -5.2 | 3.1 | / | /
CCN1CCN(CCCNC(=O)c2ccc3c(c2)N(Cc2ccc(C)cc2)CCS3)CC1 | -5.9 | 2.7 | -0.6 | 51.0* | 5.3 | -1.3 | 6.0 | /
CC12CCC(C(=O)N3CCCCC3)([C@H](Br)C1=O)C2(C)C (stereo partly specified) | -2.6 | -0.4 | -8.5 | 7.1 | -2.3 | 0.7 | / | /
COc1cc2c(O)c3c(c(-c4ccc5c(c4)OCO5)c2cc1OC)C(=O)OC3 | -13.0 | 6.0 | 90.6* | 73.3* | 53.8 | -3.3 | 72.2* | 26.1
COc1ccc(NC(=O)c2ccc3c(c2)n(C)c(=O)n3C)cc1 | -6.1 | 0.7 | -6.2 | 52.0* | / | 1.5 | 8.7 | /
CCOc1ccc(-n2c(N)c(-c3nc4ccccc4n3C)c3nc4ccccc4nc32)cc1 | 48.8 | 26.8 | -5.5 | 62.8* | 5.0 | 21.2 | 58.6* | 65.5*
CCn1c(=O)cc(OCC(=O)Nc2ccccc2N2CCN(C)CC2)c2ccccc21 | 1.3 | 0.7 | / | 50.3* | -6.0 | 3.5 | 16.2 | /
CC[n+]1ccc(/C=C/c2c[nH]c3ccccc23)cc1 | 0.0 | 0.0 | 12.2 | 55.7* | 73.1 | -0.7 | 19.6 | /
COc1cc(OC)cc(-c2c(-c3ccc(F)cc3)c3cc(-c4cnc(OC)nc4)ccc3n2C)c1 | / | 4.7 | 3.9 | 56.6* | 1.3 | 9.9 | 53.8* | 41.8*
COc1ccc(/C=C/C(=O)NC(=S)NNC(=O)c2cnccn2)cc1 | 79.6* | -2.1 | 98.4* | 74.1* | 76.2* | 8.8 | 52.5* | 53.4*
Cc1ccc(NC(=S)N(C)C(c2ccccc2)c2ccccc2)cc1C | 19.9 | -0.2 | 27.8 | 59.0* | 3.5 | -7.6 | 24.8 | /
c1ccc(-n2ncc3c(N4CCCCC4)ncnc32)cc1 | -0.5 | -7.3 | 2.7 | 50.8* | -1.7 | -7.7 | 53.5* | 160.1*
C[n+]1c2n(c3ccccc31)N=C(c1cc(C(C)(C)C)c(O)c(C(C)(C)C)c1)CS2 | 22.0 | 7.4 | -13.7 | 78.0* | 106.7* | 3.7 | 74.7* | 37.8*
CCS(=O)(=O)c1nc(S(=O)(=O)c2ccc(C)cc2)c(N2CC(C)CC(C)C2)s1 (stereo unspecified) | -6.8 | 0.5 | -7.6 | 16.3 | -1.6 | -4.2 | / | /
SMILES | SKKanGAS inh | CHOP UPR activ | CSC inhib | Mdm2 MdmX PPI | Beta apoptosis | XBP1 UPR activ | Mdm2-MdmX conf | Full FLuc ctr
Cc1ccc(NC(=O)Cc2ccc(-c3ccccc3)cc2)nc1 | 25.4 | 1.3 | 5.2 | 75.1* | -17.7 | -1.8 | 45.0* | 80.2*
CCOc1ccccc1NC(=O)Cn1nnc(-c2ccc(OCC)c(OCC)c2)n1 | -8.1 | -2.9 | / | 88.2* | / | -3.3 | 7.5 | /
O=C(COC(=O)C1CCC1)Nc1ncc(Cl)cc1Cl | -11.8 | -1.1 | -1.5 | 8.9 | -3.7 | -3.6 | / | /
C#Cc1ccc(CN2CCC(Oc3cc(C(=O)NC4CC4)ccc3OC)CC2)cc1 | -2.1 | 1.7 | / | -8.1 | / | -3.0 | / | /
Cc1ccc(S(=O)(=O)N2CCCCC2C(=O)N(C)c2ccccc2)cc1 (stereo unspecified) | -1.0 | -1.6 | / | 11.1 | -17.4 | -0.6 | / | /
Cn1c(=O)n(C)c2cc(NC(=O)CSc3nnc(-c4ccccc4O)n3-c3ccccc3)ccc21 | -0.1 | -1.1 | -7.1 | 57.9* | -2.4 | -2.1 | 19.0 | /
COc1ccc2c(/C=C/c3cc[n+](C)cc3)c[nH]c2c1 | -0.7 | -1.0 | -0.5 | 22.2 | 59.3 | -0.9 | / | /
CCCNC(=O)C1(O)c2cc(Br)ccc2NC(=O)N1c1ccc(Cl)cc1 (stereo unspecified) | -3.3 | -0.9 | 12.5 | 9.3 | -2.0 | -3.3 | / | /
COc1ccc(C(C(=O)NCC2CCCO2)N(Cc2cccs2)C(=O)c2snc(C(N)=O)c2N)cc1 (stereo unspecified) | -3.1 | 0.6 | 15.8 | 52.4* | -3.0 | -3.8 | 49.0* | 87.8*
